Reference: ChEMBL document CHEMBL5370595, “Development of Iodinated Indocyanine Green Analogs as a Strategy for Targeted Therapy of Liver Cancer” (ACS Med Chem Lett, 2023)
Blank lines part the entries; values can stand above or below the compound they belong to.

Key:
[1] = Drug uptake in parent HEK293T cells assessed as increase in mean fluorescence intensity at 10 uM incubated for 1 hr by flow cytometry analysis; type: ADME, cell-based; conditions: human, hek-293t
Summary of the method: (§1)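 Flow cytometry of cells exposed to 10 μM compound for 1 h, read as mean fluorescence intensity. Cell lines were OATP1B3-overexpressing HEK-293T (lentiviral transduction, MOI 10), parental HEK-293T, Hep3B, HepG2 and Huh-7.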

[2] = Drug uptake in HEK293T cells expressing OATP1B3 assessed as increase in mean fluorescence intensity at 10 uM incubated for 1 hr by flow cytometry analysis; type: ADME, cell-based; conditions: human, hek-293t; summary of the method: as §1
[3] = Drug uptake in human Hep3B cells assessed as increase in mean fluorescence intensity at 10 uM incubated for 1 hr by flow cytometry analysis; type: ADME, cell-based; conditions: hep 3b2, 1 h; summary of the method: as §1
[4] = Drug uptake in human HepG2 cells assessed as increase in mean fluorescence intensity at 10 uM incubated for 1 hr by flow cytometry analysis; type: ADME, cell-based; conditions: hepg2, 1 h; summary of the method: as §1
[5] = Drug uptake in human Huh-7 cells assessed as increase in mean fluorescence intensity at 10 uM incubated for 1 hr by flow cytometry analysis; type: ADME, cell-based; conditions: huh-7, 1 h; summary of the method: as §1
[6] = Drug uptake in tumor of athymic nude mouse xenografted with human Hep3B cells assessed as increase in tumor signal at 2 mg/kg, iv measured after 48 hrs post injection by IVIS Lumina imaging system; type: ADME, organism-based, Neoplasm, Hep 3B2; conditions: in vivo
Summary of the method: (§2)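 Female athymic nude mice bearing Hep3B or Huh-7 tumors received 2 mg/kg intravenously. They were imaged by IVIS at 4, 24 and 48 h. Tumors and livers were excised at 48 h for ex vivo fluorescence, with background taken from the neck signal.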

[7] = Drug uptake in human HepG2 cells assessed as increase in fluorescence signal at 25 uM incubated for 1 hr by flow cytometry based analysis; type: ADME, cell-based; conditions: hepg2, 1 h
[8] = Drug uptake in human HB17 cells assessed as increase in fluorescence signal at 25 uM incubated for 1 hr by flow cytometry based analysis; type: ADME, cell-based; conditions: hb17, 1 h
[9] = Drug uptake in human SH-SY5Y cells assessed as increase in fluorescence signal at 25 uM incubated for 1 hr by flow cytometry based analysis; type: ADME, cell-based
[10] = Drug uptake in human HepG2 cells assessed as increase in fluorescence signal at 10 to 25 uM incubated for 1 hr by confocal fluorescence microscopy based analysis; type: ADME, cell-based; conditions: hepg2, 1 h, dose 10-25 µM
[11] = Drug uptake in human HB17 cells assessed as increase in fluorescence signal at 10 to 25 uM incubated for 1 hr by confocal fluorescence microscopy based analysis; type: ADME, cell-based; conditions: hb17, 1 h, dose 10-25 µM
[12] = Drug uptake in human SH-SY5Y cells assessed as increase in fluorescence signal at 10 to 25 uM incubated for 1 hr by confocal fluorescence microscopy based analysis; type: ADME, cell-based; conditions: dose 10-25 µM
[13] = Drug uptake in tumor of athymic nude mouse xenografted with human Hep3B cells assessed as tumor to background ratio at 2 mg/kg, iv measured after 4 to 48 hrs by IVIS Lumina imaging system; type: ADME, organism-based, Neoplasm, Hep 3B2; conditions: in vivo, time 4-48 hrs
[14] = Drug uptake tumor of in athymic nude mouse xenografted with human Huh-7 cells assessed as tumor to background ratio at 2 mg/kg, iv measured after 4 to 48 hrs by IVIS Lumina imaging system; type: ADME, organism-based, Neoplasm; conditions: in vivo, time 4-48 hrs
[15] = Drug uptake in tumor of athymic nude mouse xenografted with human Huh-7 cells assessed as increase in tumor signal at 2 mg/kg, iv measured after 48 hrs post injection by IVIS Lumina imaging system; type: ADME, organism-based, Neoplasm; conditions: in vivo; summary of the method: as §2
[16] = Drug uptake in liver of athymic nude mouse xenografted with human Hep3B cells assessed as increase in liver signal at 2 mg/kg, iv measured after 48 hrs post injection by IVIS Lumina imaging system; type: ADME, organism-based, Hep 3B2; conditions: in vivo; summary of the method: as §2
[17] = Drug uptake in athymic nude mouse liver xenografted with human Huh-7 cells assessed as increase in liver signal at 2 mg/kg, iv measured after 48 hrs post injection by IVIS Lumina imaging system; type: ADME, organism-based; conditions: in vivo; summary of the method: as §2
[18] = Ratio of drug concentration in athymic nude mouse tumor to liver xenografted with human Huh-7 cells assessed as tumor to liver ratio at 2 mg/kg measured after 48 hrs post injection by IVIS Lumina imaging system; type: ADME, organism-based; conditions: in vivo
Summary of the method: (§3)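 Tumor-to-liver ratio was calculated from ex vivo fluorescence of excised tumors and livers at 48 h after 2 mg/kg intravenous dosing in xenograft-bearing female athymic nude mice.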

[19] = Ratio of drug concentration in athymic nude mouse tumor to liver xenografted with human Hep3B cells assessed as tumor to liver ratio at 2 mg/kg measured after 48 hrs post injection by IVIS Lumina imaging system; type: ADME, organism-based; conditions: in vivo; summary of the method: as §3
[20] = Drug uptake in tumor of mouse xenografted with HB66 PDX model assessed as increase in fluorescence signal at 10 mg/kg, iv measured after 72 hrs post injection by IVIS Lumina imaging system; type: ADME, organism-based, Neoplasm; conditions: in vivo
Summary of the method: (§4)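 Mice with orthotopic HB52 or HB66 hepatoblastoma PDX tumors, and non-tumor-bearing mice, received 10 mg/kg intravenously. Tumor growth was followed by MRI. Mice were imaged by IVIS at 24, 48 and 72 h, then tumors, livers and lungs were analysed ex vivo at 72 h, n = 1.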

[21] = Drug uptake in tumor of mouse xenografted with HB52 PDX model assessed as increase in fluorescence signal at 10 mg/kg, iv measured after 72 hrs post injection by IVIS Lumina imaging system; type: ADME, organism-based, Neoplasm; conditions: in vivo; summary of the method: as §4
[22] = Drug uptake in liver of mouse xenografted with HB66 PDX model assessed as increase in fluorescence signal at 10 mg/kg, iv measured after 72 hrs post injection by IVIS Lumina imaging system; type: ADME, organism-based; conditions: in vivo; summary of the method: as §4
[23] = Drug uptake in liver of mouse xenografted with HB52 PDX model assessed as increase in fluorescence signal at 10 mg/kg, iv measured after 72 hrs post injection by IVIS Lumina imaging system; type: ADME, organism-based; conditions: in vivo; summary of the method: as §4
[24] = Drug uptake in lung of non-tumor bearing mouse assessed as increase in fluorescence signal at 10 mg/kg, iv measured after 72 hrs post injection by IVIS Lumina imaging system; type: ADME, organism-based; conditions: in vivo; summary of the method: as §4
[25] = Drug uptake in parent HEK293T cells by DAPI staining based confocal fluorescence microscopy analysis; type: ADME, cell-based; conditions: human, hek-293t
[26] = Drug uptake in HEK293T cells expressing OATP1B3 by DAPI staining based confocal fluorescence microscopy analysis; type: ADME, cell-based; conditions: human, hek-293t
[27] = Drug uptake in human Hep3B cells expressing OATP1B3 by DAPI staining based confocal fluorescence microscopy analysis; type: ADME, cell-based; conditions: hep 3b2
[28] = Drug uptake in human HepG2 cells expressing OATP1B3 by DAPI staining based confocal fluorescence microscopy analysis; type: ADME, cell-based
[29] = Drug uptake in parent HEK293T cells at 10 uM incubated for 1 hr by DAPI staining based flow cytometry analysis; type: ADME, cell-based; conditions: human, hek-293t
[30] = Drug uptake in HEK293T cells expressing OATP1B3 at 10 uM incubated for 1 hr by DAPI staining based flow cytometry analysis; type: ADME, cell-based; conditions: human, hek-293t
[31] = Drug uptake in human Hep3B at 10 uM incubated for 1 hr by DAPI staining based flow cytometry analysis; type: ADME, cell-based; conditions: hep 3b2, 1 h
[32] = Drug uptake in human HepG2 at 10 uM incubated for 1 hr by DAPI staining based flow cytometry analysis; type: ADME, cell-based; conditions: hepg2, 1 h

SMILES: CC1(C)C(/C=C/C=C/C=C/C=C2/N(CCCCS(=O)(=O)[O-])c3ccc(I)cc3C2(C)C)=[N+](CCCCS(=O)(=O)[O-])c2ccc(I)cc21.[Na+]
Drug uptake [1]: Active
Drug uptake [2]: Active
Drug uptake [3]: Active
Drug uptake [4]: Active
Drug uptake [5]: Active

SMILES: CC1(C)C(/C=C/C=C/C=C/C=C2/N(CCCCS(=O)(=O)[O-])c3ccc4ccccc4c3C2(C)C)=[N+](CCCCS(=O)(=O)[O-])c2ccc3ccccc3c21.[Na+] [INDOCYANINE GREEN]
Drug uptake [25]: Active
Drug uptake [26]: Active
Drug uptake [27]: Active
Drug uptake [28]: Active
Drug uptake [29]: Active
Drug uptake [30]: Active
Drug uptake [31]: Active
Drug uptake [32]: Active
Drug uptake [7]: Active
Drug uptake [8]: Active
Drug uptake [9]: Not Active
Drug uptake [10]: Active
Drug uptake [11]: Active
Drug uptake [12]: Not Active
Ratio [13]: 2
Ratio [14]: 2
Ratio [18]: 2
Ratio [19]: 3

The next lines start with the values.

Drug uptake [1]: Active
Drug uptake [2]: Active
Drug uptake [3]: Active
Drug uptake [4]: Active
Drug uptake [5]: Active
SMILES: CC1(C)C(/C=C/C=C/C=C/C=C2/N(CCCCS(=O)(=O)[O-])c3cccc(I)c3C2(C)C)=[N+](CCCCS(=O)(=O)[O-])c2ccc3ccccc3c21.[Na+]

Drug uptake [6]: Active
Drug uptake [1]: Active
Drug uptake [2]: Active
Drug uptake [3]: Active
Drug uptake [4]: Active
Drug uptake [5]: Active
Drug uptake [7]: Active
Drug uptake [8]: Active
Drug uptake [9]: Not Active
Drug uptake [10]: Active
Drug uptake [11]: Active
Drug uptake [12]: Not Active
Ratio [13]: 5
Ratio [14]: 2
Drug uptake [15]: Active
Drug uptake [16]: Active
Drug uptake [17]: Active
Ratio [18]: 2
Ratio [19]: 3
Drug uptake [20]: Active
Drug uptake [21]: Active
Drug uptake [22]: Not Active
Drug uptake [23]: Not Active
Drug uptake [24]: Not Active
SMILES: CC1(C)C(/C=C/C=C/C=C/C=C2/N(CCCCS(=O)(=O)[O-])c3cccc(I)c3C2(C)C)=[N+](CCCCS(=O)(=O)[O-])c2cccc(I)c21.[Na+]

Drug uptake [1]: Active
Drug uptake [2]: Active
Drug uptake [3]: Active
Drug uptake [4]: Active
Drug uptake [5]: Active
SMILES: CC1(C)C(/C=C/C=C/C=C/C=C2/N(CCCCS(=O)(=O)[O-])c3cc(I)ccc3C2(C)C)=[N+](CCCCS(=O)(=O)[O-])c2cc(I)ccc21.[Na+]
